Source: PubChem (Johns Hopkins Ion Channel Center)
KCNQ1 act = human KCNQ1 channel potentiation or activation; AID 2648; B-score at 10 µM; 310,000 compounds, 0.35% hits; CHO-K1 KCNQ1, thallium flux FluxOR fluorescence; active compounds read high;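 active = fluorescence ratio B-score, a plate-corrected score, at least three library SD, with initial intensity B-score within 5 SD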
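Assay system: CHO-K1 cells stably expressing KCNQ1. Medium: assay buffer for compound exposure, DMSO matched across wells. Timing: 37 °C overnight plating, 90-min dark dye load, 20-min compound pretreatment. Signal: kinetic FluxOR fluorescence, 10 s baseline plus 110 s post-stimulus.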
KCNK3 inh = human KCNK3 channel inhibition, primary screen; AID 602410; O14649; B-score at 10 µM; CHO-KCNK3 thallium flux, FluxOR fluorescence; active compounds read low; 340,000 compounds, 0.84% hits;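 active = B-score under library mean minus 4 SD, starting fluorescence ratio at most library mean plus 5 SD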;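 note: more negative B-score means stronger inhibition of thallium flux through KCNK3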
KCNQ1 block = blocks the human KCNQ1 potassium channel. P51787. CHO-K1 KCNQ1, FluxOR thallium flux fluorescence; active compounds read high. B-score at 10 µM. 310,000 compounds, 1.3% hits. AID 2642;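 active = compounds whose thallium flux B-score, printed positive for inhibition, exceeds three library SD while starting fluorescence stays within three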;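 note: channel opened by potassium depolarization with thallium stimulus after 20 min compound exposure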
hERG protect = shields human hERG channel from block by proarrhythmic agents; Q12809; CHO-hERG, FluxOR thallium flux, dofetilide IC70 present; activation (rescue from dofetilide block), less the hit threshold, % at 10 µM; 310,000 compounds, 0.51% hits;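 active = activation above the mean of controls blocked by dofetilide plus 5 SD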;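 note: thallium influx through hERG after potassium depolarization seen as dye fluorescence rise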
Target sequence (Q12809 whole entry, looked up): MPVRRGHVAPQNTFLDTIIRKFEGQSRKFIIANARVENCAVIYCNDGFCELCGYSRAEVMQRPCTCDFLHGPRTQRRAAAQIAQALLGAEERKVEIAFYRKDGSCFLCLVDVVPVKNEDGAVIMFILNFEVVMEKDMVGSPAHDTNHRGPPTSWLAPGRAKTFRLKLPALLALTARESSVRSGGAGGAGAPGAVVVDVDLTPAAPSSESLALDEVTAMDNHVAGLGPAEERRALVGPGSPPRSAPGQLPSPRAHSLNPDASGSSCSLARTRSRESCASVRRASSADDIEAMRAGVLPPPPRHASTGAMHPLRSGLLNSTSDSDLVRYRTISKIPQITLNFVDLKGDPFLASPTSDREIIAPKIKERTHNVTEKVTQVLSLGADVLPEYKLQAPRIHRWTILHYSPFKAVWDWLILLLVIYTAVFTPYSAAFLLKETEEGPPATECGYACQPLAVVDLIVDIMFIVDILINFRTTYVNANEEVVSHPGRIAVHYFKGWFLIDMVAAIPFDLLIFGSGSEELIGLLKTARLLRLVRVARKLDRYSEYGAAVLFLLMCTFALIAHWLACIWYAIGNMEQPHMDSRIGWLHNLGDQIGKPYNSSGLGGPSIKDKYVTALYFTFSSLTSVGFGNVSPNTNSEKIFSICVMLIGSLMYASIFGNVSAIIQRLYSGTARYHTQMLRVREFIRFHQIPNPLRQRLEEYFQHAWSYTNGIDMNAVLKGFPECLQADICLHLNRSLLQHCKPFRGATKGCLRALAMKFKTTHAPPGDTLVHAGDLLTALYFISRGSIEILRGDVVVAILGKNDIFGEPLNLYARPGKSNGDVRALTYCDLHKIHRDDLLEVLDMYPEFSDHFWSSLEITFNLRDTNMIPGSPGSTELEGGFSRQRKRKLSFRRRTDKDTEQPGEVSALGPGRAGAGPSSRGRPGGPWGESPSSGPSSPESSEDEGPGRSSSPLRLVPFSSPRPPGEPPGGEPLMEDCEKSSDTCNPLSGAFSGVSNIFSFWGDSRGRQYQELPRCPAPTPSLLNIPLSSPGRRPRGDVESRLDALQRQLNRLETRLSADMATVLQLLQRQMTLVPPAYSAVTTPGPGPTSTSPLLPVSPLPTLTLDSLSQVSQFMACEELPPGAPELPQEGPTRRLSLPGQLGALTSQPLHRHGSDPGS
Kir21 block = Kir2.1 (mouse) channel inhibition; P35561; HEK293-Kir2.1, FluxOR thallium flux fluorescence; active compounds read low; B-score at 10 µM; 310,000 compounds, 0.85% hits; AID 1672;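 active = fluorescence ratio B-score at or below minus 3 SD of library scores, with starting-brightness B-score within 2 SD, cut at about -4.2 in these data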;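 note: channel flux triggered by added potassium and thallium sulfate stimulus; B-score of peak minus minimum fluorescence over baseline after thallium stimulus; more negative B-score means stronger Kir2.1 block with less thallium influx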
KCNK9 inh = blocks the human KCNK9 two-pore domain potassium channel | B-score at 10 µM | AID 488922 | HEK293 KCNK9, FluxOR thallium flux fluorescence; active compounds read low | Q9NPC2 | 310,000 compounds, 1.2% hits;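 active = ratio B-score over 3 SD below the library mean, with starting fluorescence within 5 SD of its mean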;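 note: negative B-score means less thallium flux so channel inhibition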
Numbers stand for hits; - = inactive; . = no result given. This is a sample that favours compounds with a hit; in the whole collection about 3.7% have one here.

SMILES	KCNQ1 act	KCNK3 inh	KCNQ1 block	hERG protect	Kir21 block	KCNK9 inh
COc1cc2c(cc1NC(=O)CSc1ccccn1)oc1ccccc12	-	-	-	-	-	-7.27
Cc1nc(-c2nc(-c3c(C(=O)NNC(=O)Nc4cccc(Cl)c4)noc3C)cs2)cs1	-	-	-	-	-	-
CCCCCCCCNCCS(=O)(=O)NCCCCCCCC	.	-	.	.	.	.
CN(C)CCN(Cc1ccccc1)c1ccnc(N(C)C)c1C#N	-	-	-	-	-	-
O=C(NC(Cc1c[nH]c2ccccc12)C(=O)N/N=C/c1cccc2ccccc12)c1cccs1 (stereo not drawn)	-	-	6	-	-	-
COc1cc(Cl)c(C)cc1NC(=O)CSc1sc2c(O)cc(=O)[nH]c2c1C#N	-	-	-	4.7	-	-
Cc1ccc(NC(=S)NCC(C)CSc2ccc(Cl)cc2)cc1 (stereo not drawn)	-	-	8	-	-	-
O=C(NC1=NCCS1)c1cccc(OC(F)F)c1	-	-	-	-	-	-
Cc1onc(-c2c(F)cccc2Cl)c1C(=O)OCC(=O)NC(N)=O	-	-	-	-	-	-
Cc1[nH]c2ccccc2c1C1=CC(=O)C=CC1=O	.	-9.2	.	.	.	.
Cc1ccc(C)c(N2CCN(C(=O)C3CCN(c4nc(C)cc(C)n4)CC3)CC2)c1	-	-	-	-	-	-
O=C(CC(=O)c1ccccc1)CC(O)(C=Cc1ccccc1)c1ccccc1 (stereo not drawn)	.	-9.1	.	.	.	.
Cc1nc(SC(C)C(=O)c2c(N)n(C)c(=O)n(C)c2=O)c2c(C)c(C)sc2n1 (stereo not drawn)	14	-	-	-	-	-
COc1ccc(S(=O)(=O)N/N=C(/C)c2ccncc2)c(OC)c1	-	-	-	-	-	-
Cc1cccc(CN(C(=S)Nc2c(C)cccc2C)c2cccnc2)c1	-	-	-	-	-	-
O=S(=O)(c1ccc2ccccc2c1)N1CCN(c2ccc(O)cc2)CC1	.	-	.	.	.	.
Cc1ccc(C(=O)C2C(c3ccc(-c4ccccc4[N+](=O)[O-])o3)NC(=O)NC2(O)C(F)(F)F)cc1 (stereo not drawn)	-	-	-	-	-	-10
O=C1CC(c2ccco2)CC(O)=C1C=Nc1cc(Cl)ccc1Cl (stereo not drawn)	-	-	-	-	-	-
O=C(COC(=O)/C=C/c1ccccc1Cl)NC1CCCC1	.	-	.	.	.	.
O=c1c2ccc(Cl)cc2nc(-c2ccc([N+](=O)[O-])cc2)n1O	35	-	-	6.7	-	-
COc1ccc(NC(=O)COC(=O)Cn2cnc3ccccc3c2=O)c(OC)c1	.	-	.	.	.	.
CCN(CC)CCN(C(=O)c1cc2ccccc2cc1OC)c1nc2ccc(OC)cc2s1	-	-	9	-	-	-
COc1ccc(OC)c(NC(=S)N2CCC(C(O)(c3ccccc3)c3ccccc3)CC2)c1	44	-	-	-	-	-
CCCCn1c(CCC)nc([N+](=O)[O-])c1Sc1ccc(Cl)cn1	-	-	-	-	-4.79	-
CC(C)(C(=O)c1ccccc1)/[N+]([O-])=C/c1ccc(Br)cc1	-	-	-	-	-	-
SMILES	KCNQ1 act	KCNK3 inh	KCNQ1 block	hERG protect	Kir21 block	KCNK9 inh
CC(=O)c1ccc2c(c1)N(CCCN(C)C)c1ccccc1S2	.	-	.	.	.	.
CC(=O)c1ccc(OC(=O)CN2C(=O)c3ccccc3C2=O)cc1	-	-	-	-	-	-
O=C(NNS(=O)(=O)c1ccccc1[N+](=O)[O-])c1cc2ccccc2cc1O	-	-	-	-	-	-
O=C(NCc1ccco1)c1sc(=S)n2c1[nH]c(=O)c1ccccc12	-	-	7	-	-	-
CCOC(=O)C1=C(C)N=C2SC(C(=O)OC)=CC(=O)N2C1c1ccc(OC)cc1 (stereo not drawn)	-	-	-	-	-5.7	-
Cc1cc(C)c(CN2CCC(N3CCC(C(=O)NCC4CCCO4)CC3)CC2)cc1C (stereo not drawn)	-	-	-	-	-	-
Cc1ccc(Oc2ccc(NC(=O)Cn3ccsc3=N)cc2)cc1	22	-	-	-	-4.5	-
NC(=O)C1=C[C@H](c2ccc(C(F)(F)F)cc2)C[C@H](OCc2ccc(CO)cc2)O1	-	-	-	-	-4.8	-
O=Cc1ccc(-c2cc(Cl)ccc2Cl)[nH]1	-	-	-	-	-	-6.7
COc1cccc(C(=O)C2CCCN(Cc3cccc(OCCO)c3)C2)c1 (stereo not drawn)	-	-	-	-	-	-
Cc1ccc2cc(CCNC(=O)c3cccc([N+](=O)[O-])c3)c(=O)[nH]c2c1C	-	-	-	-	-	-
CCOC(=O)c1cc(CC)sc1NC(=O)CN1CCN(C(=O)c2ccco2)CC1	23	-	-	-	-	-
O=C(Nc1ccccc1)OCCN1CCN(Cc2ccccc2)CCC1=O	-	-	-	-	-	-
Cc1ccc(/C=C2/SC(=S)N(CCCC(=O)Nc3cc([N+](=O)[O-])ccc3O)C2=O)cc1	-	-	7	-	-	-
CN(C)c1ccc(C(O)c2cc3ccccc3s2)cc1 (stereo not drawn)	.	-	.	.	.	.
Cc1ccc(C(=O)Nc2nc(=O)n(C(=O)C3CC3)s2)cc1	-	-	-	5.0	-	-
COc1cccc2cc(-c3cn4ccc(C)cc4n3)c(=O)oc12	-	-	-	-	-	-
O=C(Nc1ccc(C(=O)O)cc1)/C(=C\c1ccco1)NC(=O)c1ccco1	-	-	-	-	-	-
CCCCn1c(N)c(N(CC)C(=O)CCNC(=O)NC23CC4CC(CC(C4)C2)C3)c(=O)[nH]c1=O	-	-	-	-	-	-
O=C(CCS(=O)(=O)c1ccc(Cl)cc1)N1CCCc2ccccc21	-	-	-	-	-4.8	-
Cc1cc(C)c(NC(=O)COC(=O)COc2ccc3c(C)cc(=O)oc3c2)c(Cl)c1	.	-	.	.	.	.
CCCN(CCC)C(=S)NC(=O)c1ccc(-c2ccccc2)cc1	9	-	-	18.8	-	-
Cc1ccc2nc(Cl)c(/C=N/Nc3ccc(C(=O)O)cc3)cc2c1	-	-	-	-	-	-
O=C(Nc1ccccc1)/C(=C/c1ccccc1)c1ccccc1	-	-	-	-	-	-7
O=C(/C=C/c1cn(CC(O)CN2CCOCC2)c2ccccc12)c1cccs1 (stereo not drawn)	-	.	6	-	-	-
SMILES	KCNQ1 act	KCNK3 inh	KCNQ1 block	hERG protect	Kir21 block	KCNK9 inh
C=CCN(C(=O)CCC(=O)Nc1cc(C)on1)C(C(=O)NC1CCCC1)c1ccc(CC)cc1 (stereo not drawn)	-	-	-	-	-	-
COc1ccc(Cl)c2sc(N(CCN(C)C)C(=O)c3ccc4c(c3)OCCO4)nc12	-	-	-	-	-	-
COC(=O)C(Cc1c[nH]c2ccccc12)NC(=O)C1CC1 (stereo not drawn)	-	-	-	-	-	-
O=C(CNS(=O)(=O)c1c(Cl)cccc1Cl)N1CCCCCC1	-	-	-	-	-4.6	-
O=C(CCNC(=O)c1ccc(Br)cc1)Nc1ccccc1N1CCCC1	-	-	-	-	-	-
Cc1cc(N/N=C/c2cccc(Cl)c2)nc(-n2nc(C)cc2C)n1	-	-	-	-	-	-8.02
